The values that follow come from ChEMBL document CHEMBL3352355, “Synthesis of novel polysubstituted (2SR,4RS)-2-heteroaryltetrahydro-1,4-epoxy-1-benzazepines and cis-2-heteroaryl-4-hydroxytetrahydro-1H-1-benzazepines as antiparasitic agents” (Eur J Med Chem, 2014).

In data set [1] the test system is Trypanosoma cruzi. Briefly: Antiparasitic activity against epimastigote stage of Trypanosoma cruzi infected in Vero cells assessed as parasite growth inhibition […] by hemocytometery. The format is functional, organism-based. In outline: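 Exponential-phase T. cruzi Sylvio X10 epimastigotes (LIT medium with hiFCS) or L. (L.) infantum MHOM/BR/74/PP75 promastigotes (RPMI 1640, hemin, HEPES, 10% hiFCS) were exposed to threefold serial dilutions (0.3–300 µg/mL) for 72 h at 28 °C. Viable parasites were counted by hemocytometer with 0.25% eosin yellow. IC50 came from sigmoidal regression, given as mean ± SD.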

Data set [2] in a line: Selectivity index, ratio of CC50 for African green monkey Vero cells to IC50 for epimastigote stage of Trypanosoma cruzi. It counts as functional. In outline: (§1)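 Selectivity index was calculated as CC50 in Vero (T. cruzi) or THP-1 (L. infantum) cells divided by parasite IC50. Both values came from 72 h mammalian-cell MTT assays and the parasite assays; SI ≥ 3 was defined as parasite-selective.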

Data set [3] relates to Trypanosoma cruzi. Description: Antiparasitic activity against amastigote stage of Trypanosoma cruzi infected in Vero cells assessed as parasite growth inhibition after 24 hrs by hemocytometery. It counts as functional, organism-based. The conditions noted are these: Trypanosoma cruzi, Vero, 24 h; read-out: IC50. Put shortly:
(§2)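 Host cells were Vero for T. cruzi (infected with tissue-derived trypomastigotes) and THP-1 (PMA-transformed, 10 ng/mL) for L. (L.) infantum (infected with late-phase promastigotes), at 1:10 cell:parasite for 24 h. Serial dilutions were given as two doses, the second on day 3 with a medium change. Read-out was % infected cells on methanol-fixed, Giemsa-stained slides (300 cells). IC50 came from sigmoidal regression; experiments in duplicate, concentrations in triplicate.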

Data set [4] can be described thus: Selectivity index, ratio of CC50 for African green monkey Vero cells to IC50 for amastigote stage of Trypanosoma cruzi. The format is functional. Put shortly: as §1
Data set [5] relates to Leishmania infantum. Briefly: Antiparasitic activity against amastigote stage of Leishmania infantum infected in THP1 cells assessed as parasite growth inhibition after 24 hrs by hemocytometery. The format is functional, organism-based, THP-1. The conditions noted are these: Leishmania infantum, THP-1, 24 h; read-out: IC50. Put shortly:
as §2

Data set [6] is described as follows: Cytotoxicity against African green monkey Vero cells. The format is cell-based. Particulars: chlorocebus sabaeus. In outline: (§3)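 Vero monolayers or THP-1 cells (made adherent with 10 ng/mL PMA), in RPMI 1640 with 10% hiFCS, were exposed to compound (0.3–300 µg/mL) for 72 h at 37 °C, 5% CO2. Viability was measured by MTT, with formazan dissolved in DMSO and read at 580 nm. % cytotoxicity was calculated against untreated cells; CC50 came from sigmoidal regression, given as mean ± SD.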

Data set [7] is described as follows: Selectivity index, ratio of CC50 for human THP1 cells to IC50 for promastigote stage of Leishmania infantum. It counts as functional, THP-1. Put shortly:
as §1

Data set [8] in a line: Selectivity index, ratio of CC50 for human THP1 cells to IC50 for amastigote stage of Leishmania infantum. It counts as functional, THP-1. In outline: as §1
A short description of data set [9]: Cytotoxicity against human THP1 cells. It counts as cell-based. The conditions noted are these: THP-1 cells. Put shortly:
as §3

The test system of data set [10] is Leishmania infantum. Description: Antiparasitic activity against promastigote stage of Leishmania infantum assessed as parasite growth inhibition after 72 hrs by hemocytometery.

As a reminder, the IC50 is the concentration at which inhibition is half-maximal. Usually CC50 stands for the concentration at which the toxic effect on the cells reaches its halfway point. For `Cc1ccsc1[C@@H]1C[C@H]2Cc3cc(F)ccc3N1O2` (racemic), the IC50 in [1] came to 102 µM; in [3], 330 µM; in data set [5] it was 204 µM; in data set [10], 75.9 µM. The “Selectivity Index” value is recorded as 5.9 in [2], 1.8 in data set [4], 2.9 in data set [7] and 1.1 in data set [8]. The results for the CC50 in data set [6] and in data set [9] were 601 µM and 221 µM, respectively.

For the molecule `FC(F)(F)Oc1ccc2c(c1)C[C@@H]1C[C@@H](c3ccco3)N2O1` (racemic), the IC50 is 166 µM in [1], 319 µM in data set [3], 172 µM in [5] and 16 µM in data set [10]. In addition, the “Selectivity Index” value in data set [2] is recorded as 0.6; in data set [4] it was 0.3; in data set [7] it was 19.9; in data set [8], 1.9. In addition, the CC50 was found to be 93.4 µM in data set [6] and 319 µM in [9].
